Only some compounds are listed: those with a hit (about 4.9% of all), similar ones and a draw of the others.
STAT1 activator = STAT1 signaling activators, primary screen, cell-based, HTS, luciferase reporter; NIH 3T3 STAT1-luciferase reporter, IFN-gamma, luminescence; 100% = IFN-gamma alone, no compound; activation (% of control), % at 5.5 µM; 200,000 tested, 2.6% active;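 active = activation above the screen-wide mean activation plus 3 SD, cut at about 130% in these data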;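 also: raw ratio to IFN-gamma control signal so 100% means no change and 0% no light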
NF-kB expr up = activators of NF-kB expression in neurons, primary screen, cell-based, HTS | 190,000 tested, 1.6% active | human neuronal cells, NF-kB reporter expression; hits give high values | fold change at 12.5 µM | AID 1239, 2008; in the data active = fold change above about 3.3
STAT3 activator = IL-6 driven STAT3 reporter potentiators, primary screen, U3A cells, luciferase, luminescence, MLSCN library; IL-6 STAT3-luciferase reporter; 100% = signal with IL-6 EC80 alone; activation (% of control), % at 5.6 µM; 190,000 tested, 0.91% active;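 active = activation above the screen-wide mean of compound activation plus 3 SD, cut at about 130% in these data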;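 also: 0% = background luminescence of wells with medium and substrate only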
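Test system: Human STAT1-deficient U3A cells with stable STAT3-luciferase reporter | Also added: Interleukin-6, 33 ng/mL | Timing: Compound pre-incubation 1 h before IL-6, then 6 h stimulation at 37 °C | Technique: Luciferase reporter luminescence | Read-out: Percent of IL-6-only median luminescence | Benchmarks: IL-6-only wells as 100% reference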
STAT3 blocker = IL-6 driven STAT3 reporter inhibitors, primary screen, U3A cells, luciferase, luminescence, MLSCN library; AID 862, 2007; IL-6 STAT3-luciferase reporter; host cell line lacks STAT1; inhibition, % at 5.5 µM; 190,000 tested, 0.89% active;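 active = inhibition above the mean inhibition across all screened compounds plus 3 SD, cut at about 44% in these data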;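 also: 0% = DMSO only wells and 100% = 100 µM nifuroxazide control wells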
APP 5'UTR act = activators of APP 5'UTR luciferase reporter, primary screen, SH-SY5Y cells; SH-SY5Y APP 5'UTR luciferase reporter, luminescence; zero percent = DMSO vehicle wells; 190,000 tested, 1% active; activation, % at 2 µM;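 active = activation above a set limit, based on mean plus 3 SD of controls, cut at about 140% in these data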
STAT1 inh = STAT1 signaling inhibitors, primary screen, cell-based, HTS, luciferase reporter | NIH 3T3 STAT1-luciferase reporter, IFN-gamma, luminescence | inhibition, % at 5.5 µM | 200,000 tested, 0.35% active | AID 920, 2007;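 active = inhibition above a set limit, the mean inhibition across all tested compounds plus 3 SD, cut at about 34% in these data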;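 also: 0% = IFN-gamma with DMSO and 100% = IFN-gamma with 300 µM nifuroxazide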
Numbers without * were called inactive; x = no result given.

SMILES | STAT1 activator | NF-kB expr up | STAT3 activator | STAT3 blocker | APP 5'UTR act | STAT1 inh
CCOC(=O)C(Oc1ccc2c(-c3ccccc3)cc(=O)oc2c1)c1ccccc1 (configuration not stated) | 106.9 | 0.76 | 102.4 | -5.2 | -15.2 | -7.7
Cc1ccc(C(=O)N(Cc2ccccc2)C(C)(C)C)cc1C | 91.2 | 1.63 | 101.6 | -3.6 | -14.2 | 9.5
Cc1ccccc1Nc1nc(N)nc(COC(=O)c2cccn2C)n1 | 141.4* | 2.88 | 113.7 | -5.5 | 77.4 | -45.5
Cc1ccnc(NC(=O)/C=C/c2cccs2)c1 | 136.8* | 1.08 | 74.8 | 28.8 | 191.0* | -40.3
COc1ccc(CN=C2Nc3ccccc3CS2)cc1 | 125.9 | 6.74* | 96.6 | 10.0 | 200.0* | -28.4
Cc1cc(C)cc(-n2c(C)cc(C(=O)CSc3nnnn3C)c2C)c1 | 100.3 | 1.18 | 99.0 | 1.3 | -1.5 | 0.2
Cc1cc(=O)n2[nH]c(N)c(N=Nc3ccccc3F)c2n1 | 104.9 | 1.41 | 97.2 | 6.1 | 1.2 | -5.6
Cn1c(-c2ccccc2)c(/C=N/NC(=O)c2cccnc2)c2ccccc21 | 131.1* | 1.24 | 131.4 | -34.3 | 4.2 | -35.5
Cc1cc(C)c2cc3c(N)c(C(=O)N4CCc5ccccc5C4)sc3nc2c1 | 102.5 | 1.01 | 99.5 | 3.4 | -0.3 | -2.8
O=[N+]([O-])c1ccccc1/C=C/C=N/Nc1ccc(S(=O)(=O)Nc2ccc(Cl)cc2)cc1[N+](=O)[O-] | 103.2 | 0.82 | 113.1 | -11.7 | 9.5 | -5.5
O=C(c1ccco1)N1CCN(S(=O)(=O)Cc2ccccc2Cl)CC1 | 91.9 | x | 103.5 | 2.2 | 15.4 | 9.2
CCc1ccc(C(=O)NC(=S)Nc2ccc3c(c2)OCCO3)cc1 | 145.5* | 5.42* | 107.5 | -2.8 | 136.3* | -50.2
CC(CCc1ccccc1)NC(=O)C(=O)Nc1ccccc1 (configuration not stated) | 139.5* | 2.03 | 107.8 | -5.3 | 55.9 | -43.7
O=C(/C(C=Nc1cc2c(oc1=O)CCCC2=O)=C(\O)c1ccccc1)c1ccccc1 | 149.3* | 1.18 | 94.0 | 13.1 | 29.7 | -56.7
Cn1c(CNc2ccc(Cl)cc2)nc2ccccc21 | 143.0* | 3.9* | 162.5* | -70.6 | 175.0* | -46.5
O=c1[nH]c(CN2CCN(S(=O)(=O)c3cccs3)CC2)nc2c(Br)cc(Br)cc12 | 103.9 | 0.95 | 102.6 | 4.9 | 13.1 | -5.7
O=C(NCCc1ccccn1)c1cc(-c2cccc3ccccc23)nc2ccccc12 | 92.9 | 0.96 | 101.1 | -6.5 | 9.9 | 7.8
COc1ccc(-c2nc(C#N)c(NCc3ccc(C)cc3)o2)cc1OC | 103.5 | 1.18 | 99.0 | 4.9 | 24.8 | -3.8
O=C(Nc1ccc(-c2noc(CCc3ccccc3)n2)cc1)c1ccco1 | 136.4* | 3.9* | 99.6 | 6.8 | 173.3* | -40.4
CC(C)(C)c1ccc(-c2nnc(N)s2)cc1 | 132.0* | 4.86* | 94.2 | 17.2 | 145.6* | -36.1
Cc1cccc(S(=O)(=O)Nc2ccc(-c3nc4ccc(C)cc4s3)cc2)c1 | 147.2* | 2.14 | 95.6 | 7.9 | 163.1* | -53.7
O=C(Nc1ccc2oc(-c3ccccc3F)nc2c1)c1ncn[nH]1 | 136.5* | 5.35* | 73.2 | 32.5 | 137.5* | -39.5
CC(C)CCN1CCN(Cc2cccc(C(F)(F)F)c2)CC1CCO (configuration not stated) | 102.3 | 0.96 | 97.1 | 5.7 | -15.0 | -4.3
CN(CCCC1CCCC1)C(=O)CCc1nnc(-c2ccccc2)o1 | 147.8* | 3.28 | 109.1 | -4.4 | 89.7 | -51.4
Cc1cccc(N2CN(Cc3ccco3)CNC2=S)c1 | 101.8 | 1.1 | 94.9 | 6.3 | -5.3 | -2.1
SMILES | STAT1 activator | NF-kB expr up | STAT3 activator | STAT3 blocker | APP 5'UTR act | STAT1 inh
O=C(NCCOc1ccccc1)c1cc2ccccc2o1 | 123.8 | 4.44* | 96.1 | 7.4 | 95.8 | -25.8
COc1nc2ccccc2nc1CCC(=O)O | 104.9 | 1.29 | 99.2 | 3.2 | -12.3 | -7.2
Cc1sc2ncnc(Sc3ccccc3C(=O)O)c2c1C | 103.1 | 0.88 | 102.9 | 7.4 | 15.4 | -5.2
O=C(CSc1nnc2ccccn12)Nc1ccc2c(c1)OCCO2 | 139.1* | 1.8 | 104.0 | -0.2 | 39.0 | -45.1
CCC(C)(C)C1CCc2nc3ccccc3c(C(=O)OC(C)C(=O)Nc3c(C)n(C)n(-c4ccccc4)c3=O)c2C1 (configuration not stated) | 102.7 | 0.42 | 106.9 | -9.6 | 1.8 | -3.0
Cc1ccc(CNC(=O)C2CCC(=O)N2CCc2ccccc2)cc1 (configuration not stated) | 100.9 | 1.18 | 99.2 | 4.5 | -11.5 | -1.0
O=C(Nc1cccc(-c2nc3cc(Cl)ccc3o2)c1)C1CCCO1 (configuration not stated) | 130.1* | 3.43* | 97.9 | 5.5 | x | -35.0
Clc1ccccc1CSc1ncn(-c2ccccc2)n1 | 130.7* | 2.54 | 118.3 | -17.8 | 83.4 | -33.3
CC(C)(C)c1ccc(/C=C/C(=O)Nc2nncs2)cc1 | 126.0 | 1.25 | 115.3 | -7.6 | 168.0* | -28.5
CCCOc1ccc(CN(CCO)CCO)cc1[N+](=O)[O-] | 111.5 | 0.95 | 133.0* | -38.3 | -18.6 | -13.0
Cc1sc2ncnc(Sc3nnnn3-c3ccccc3)c2c1C | 94.8 | 3.93* | 94.2 | 9.3 | -5.3 | 5.7
O=C(/C=C/Nc1cccc([N+](=O)[O-])c1)c1cccs1 | 139.2* | 7.47* | 146.0* | -54.1 | 183.8* | -42.6
CC(NC(=O)Cn1c(NCCO)nc2ccccc21)C1CC2CCC1C2 (configuration not stated) | 133.5* | 1.26 | 100.3 | 3.3 | 1.4 | -38.8
COC(=O)c1ccc(NC(=S)NCCC2=CCCCC2)cc1 | 89.5 | 1.03 | 80.0 | 33.8 | 2.7 | 11.7
COc1cc(NC(=O)c2cc3nc(C)cc(C)n3n2)c(OC)cc1Cl | 131.9* | 1.46 | 100.6 | 5.1 | 60.4 | -35.1
CCN(CC)CCC(C)OC(=O)c1ccc(O)cc1O (configuration not stated) | 98.0 | 0.99 | 93.0 | 10.6 | -8.7 | 0.6
c1csc(-c2noc(COc3ccc4c(c3)CCCC4)n2)c1 | 132.1* | 4.4* | 93.7 | 10.8 | 125.7 | -34.9
CCCCN1C(=O)C(=O)N(c2ccccc2)C1=S | 135.3* | 3.37* | 101.0 | 1.6 | 87.4 | -40.2
CCOCCCNCc1cc(Cl)cc(Cl)c1OCC | 99.4 | 1.23 | 102.1 | 7.0 | 2.6 | 0.8
C#CCOC(=O)CCCNc1ccc([N+](=O)[O-])cc1[N+](=O)[O-] | 98.7 | 1.15 | 100.3 | 7.4 | 22.8 | 1.5
O=C(c1ccc(COc2ccccc2Br)o1)N1N=C(C(F)F)CC1(O)C(F)F (configuration not stated) | 92.9 | 1.14 | 80.7 | 25.6 | -2.4 | 8.1
COc1cc(CNCCc2ccccc2)cc(Cl)c1OCc1ccccc1 | 100.8 | 0.85 | 97.3 | 9.9 | -7.2 | -1.9
